This is an account of results in ChEMBL document CHEMBL1671718, “Anti-Pseudomonas activity of frog skin antimicrobial peptides in a Caenorhabditis elegans infection model: a plausible mode of action in vitro and in vivo” (Antimicrob Agents Chemother, 2010).

Molecules are shown by their SMILES. In brackets after ≈: the same amount, converted by molar mass. Activity calls are given as the source filed them. The calls are words filed in the database; no cut-off is given here. Where a SMILES comes first, the peptide text is derived from it.

Data set [1] concerns Pseudomonas aeruginosa. Description: Antibacterial activity against multidrug-resistant Pseudomonas aeruginosa clinical isolate by broth microdilution method. The format is functional. In short, it runs like this: (§1)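 Adapted CLSI broth microdilution in Mueller-Hinton broth; mid-log bacteria at 2 × 10^6 CFU/ml mixed 1:1 with peptide dilutions (2-fold series from 20% ethanol stocks, 1–64 μM). Growth read by absorbance at 595 nm after 18–20 h at 37°C; MIC = lowest concentration giving 100% growth inhibition.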
In general terms: In broth dilution the organism is exposed to a series of concentrations in liquid medium.

For data set [2], the system named is Pseudomonas aeruginosa. The data set can be described thus: Bactericidal activity against multidrug-resistant Pseudomonas aeruginosa clinical isolate assessed as concentration required for >= 3 log10 CFU/ml reduction in viable bacteria in Mueller-Hinton broth after 90 mins. Conditions: 1.5 h. The format is functional. In short, it runs like this: (§2)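 Exponential-phase bacteria resuspended at 1 × 10^7 CFU/ml in MHB or PBS; 10 μl incubated with 2-fold peptide dilutions (2–64 μM) in 100 μl, 37°C, 90 min, then plated on LB agar and counted after overnight growth. Value = concentration giving ≥3 log10 CFU/ml reduction. Solvent control 0.6% ethanol.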

The subject of data set [3] is Pseudomonas aeruginosa. Description: Bactericidal activity against multidrug-resistant Pseudomonas aeruginosa clinical isolate assessed as concentration required for >= 3 log10 CFU/ml reduction in viable bacteria in phosphate-buffer saline containing 150 mM sodium salt after 90 mins. The format is functional. Conditions: 1.5 h. In short, it runs like this:
as §2

Data set [4] deals with Pseudomonas aeruginosa. Description: Antibacterial activity against multidrug-resistant Pseudomonas aeruginosa clinical isolate assessed as reduction in viable bacterial count at MIC after 5 mins by time-kill analysis. The format is functional. The gist of the method: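 Bacteria grown in MHB at 37°C, diluted into PBS (about 1 × 10^5 CFU in 100 μl), incubated at 37°C with peptide at its MIC; 10 μl samples taken at intervals, diluted in MHB, plated on LB agar, CFU counted after overnight growth. Controls untreated or 0.6% ethanol solvent; three independent experiments, mean ± SD.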

Data set [5] in a line: Toxicity in human RBC assessed as hemolytic activity upto 64 uM. The format is cell-based. Conditions: erythrocyte. The gist of the method:
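Fresh erythrocytes from healthy human donors, washed three times in 0.9% NaCl, used as a 5% (vol/vol) final suspension. Peptides were dissolved in 20% ethanol and tested at 2 to 64 μM, with agitation at 37°C for 40 min. Hemoglobin release was read as supernatant absorbance at 540 nm. The blank was solvent at 0.6% final; hypotonic lysis gave 100%.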

The test system of data set [6] is Pseudomonas aeruginosa. Description: Antibacterial activity against multidrug-resistant Pseudomonas aeruginosa clinical isolate infected in Caenorhabditis elegans assessed as increase in worm survival at 0.3 nM after 40 hrs relative untreated control. The format is functional. In short, it runs like this: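 N2 young adults infected 6 h at 25°C on modified NGM lawns of clinical isolate, washed in M9, 15 worms/well in 50 μl S medium with E. coli OP50 plus peptide (0.3 or 0.01 nM depending on peptide); 40 h at 25°C. Dead = no movement or muscle tone; at least three experiments, mean ± SD.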

Data set [7] has as its system Pseudomonas aeruginosa. Description: Antibacterial activity against multidrug-resistant Pseudomonas aeruginosa clinical isolate infected in Caenorhabditis elegans assessed as worm survival at 0.01 nM after 48 hrs. The format is functional, organism-based.
For data set [8], the system named is Pseudomonas aeruginosa. Description: Antibacterial activity against multidrug-resistant Pseudomonas aeruginosa clinical isolate infected in Caenorhabditis elegans assessed as reduction in viable bacterial count in intestinal lumen after 24 hrs by agar plate assay relative to untreated worm. The format is functional. The gist of the method: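 Worms infected 6 h, then on OP50 NGM plates with 0.5 nM peptide added. Before and after 1 day, 10 worms per replicate washed three times in M9 with 20 μg/ml gentamicin, lysed in M9–1% Triton X-100, and plated on LB with 100 μg/ml ampicillin; CFU counted after overnight growth at 37°C. At least three experiments.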

For data set [9], the system named is Pseudomonas aeruginosa. Description: Antibacterial activity against multidrug-resistant Pseudomonas aeruginosa clinical isolate infected in Caenorhabditis elegans assessed as increase in worm survival within 6 days agar plate assay relative to untreated worm. The format is functional. In short, it runs like this: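 Worms infected 6 h, washed in M9, 15 per 3.5-cm NGM plate with E. coli OP50, moved daily to fresh plates freshly spread with 200 μl of 0.5 nM peptide. Death scored as absence of touch-provoked movement over 6 days versus untreated infected worms; at least three experiments.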

The test system of data set [10] is Pseudomonas aeruginosa. Description: Antibacterial activity against Pseudomonas aeruginosa ATCC 15692 by broth microdilution method. The format is functional. In short, it runs like this:
as §1

Data set [11] relates to Pseudomonas aeruginosa. Description: Antibacterial activity against Pseudomonas aeruginosa ATCC 15692 expressing GFP infected in Caenorhabditis elegans assessed as reduction in viable bacterial count in intestinal lumen after 90 mins by fluorescence microscopy. The format is functional, organism-based. The gist of the method: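 Nematodes infected 16 h with GFP-expressing ATCC 15692 (plasmid pSMC21, ampicillin-selected), moved to OP50 NGM plates with or without 0.5 nM peptide; after 90 min, gut fluorescence viewed by epifluorescence stereomicroscopy (GFP2 filter, ×60).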

The test system of data set [12] is Pseudomonas aeruginosa. The data set can be described thus: Induction of membrane permeation on multidrug-resistant Pseudomonas aeruginosa clinical isolate infected in Caenorhabditis elegans assessed as increase in membrane permeability assessed as increase in membrane permeability by Sytox green dye influx assay. The format is functional, organism-based. The gist of the method: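 N2 adults infected 16 h, washed in M9, held about 24 h at 25°C on K medium agar to expand gut bacteria (about 1,000 CFU/worm). 200 worms per well in 300 μl K medium with 1 μM Sytox Green, 5 min in the dark; 10 nM peptide added, fluorescence (485/535 nm) read at 25°C until plateau (about 40 min). Controls: 0.3% ethanol-treated infected worms and uninfected worms; two experiments.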

The subject of data set [13] is Escherichia coli. Description: Induction of membrane permeation on GFP expressing Escherichia coli OP50 infected in Caenorhabditis elegans assessed as increase in membrane permeability assessed as increase in membrane permeability after 16 hrs post dose by Sytox green dye influx assay. The format is functional, organism-based.
Data set [14] in a line: Toxicity in human RBC assessed as hemolytic activity at 32 uM. The format is cell-based, Erythrocyte. Conditions: red blood cells, read-out: Activity.
Data set [15] is described as follows: Toxicity in human RBC assessed as hemolytic activity <32 to 64 uM. The format is cell-based. Conditions: erythrocyte.
Data set [16] has as its system Caenorhabditis elegans. Description: Toxicity in multidrug-resistant Pseudomonas aeruginosa clinical isolate infected Caenorhabditis elegans induction of worm mortality at >0.01 nM after 48 hrs. The format is organism-based. Conditions: in vivo.
Data set [17] in a line: Toxicity in human RBC assessed as hemolytic activity at 64 uM. The format is cell-based, Erythrocyte. Conditions: red blood cells, read-out: Activity.

As for `CC[C@H](C)[C@H](NC(=O)CN)C(=O)N[C@@H](Cc1ccccc1)C(=O)N[C@@H](CO)C(=O)N[C@@H](CCCCN)C(=O)N[C@@H](CC(C)C)C(=O)N[C@@H](C)C(=O)NCC(=O)N[C@@H](CCCCN)C(=O)N[C@@H](CCCCN)C(=O)N[C@@H](CC(C)C)C(=O)N[C@@H](CCCCN)C(=O)N[C@@H](CC(N)=O)C(=O)N[C@@H](CC(C)C)C(=O)N[C@@H](CC(C)C)C(=O)N[C@H](C(=O)N[C@@H](CO)C(=O)NCC(N)=O)[C@@H](C)CC` (H-GIFSKLAGKKLKNLLISG-NH2), the MIC in data set [1] was 8 µM (≈ 15.1 µg/mL); in data set [2] it was 64 µM (≈ 121 µg/mL); in data set [3], 16 µM; in data set [10] it was 8 µM (≈ 15.1 µg/mL). Also, the CFU/ml in data set [4] was determined as 950000. Further, the Activity result in [5] is “Non-toxic”. For the same compound, the “fold change (FC)” value in data set [6] is recorded as 4; in data set [8] it was 5; in [9], 2. Besides, the outcome in [7] and in data set [13] was inactive. Moreover, the outcome in data set [11] and in data set [12] was Active.

In the case of `CC[C@H](C)[C@H](NC(=O)CN)C(=O)N[C@@H](Cc1ccccc1)C(=O)N[C@@H](CO)C(=O)N[C@@H](CCCCN)C(=O)N[C@@H](CC(C)C)C(=O)N[C@@H](C)C(=O)NCC(=O)N[C@@H](CCCCN)C(=O)N[C@@H](CCCCN)C(=O)N[C@H](C(=O)N[C@@H](CCCCN)C(=O)N[C@@H](CC(N)=O)C(=O)N[C@@H](CC(C)C)C(=O)N[C@@H](CC(C)C)C(=O)N[C@H](C(=O)N[C@@H](CO)C(=O)NCC(=O)N[C@@H](CC(C)C)C(=O)N[C@@H](CCCCN)C(=O)NCC(N)=O)[C@@H](C)CC)[C@@H](C)CC` (H-GIFSKLAGKKIKNLLISGLKG-NH2), the MIC is 4 µM (≈ 8.74 µg/mL) in data set [1], 16 µM (≈ 35 µg/mL) in data set [2] and 4 µM in [3]. For the same compound, the CFU/ml in data set [4] stood at 998000. Further, the Activity entry in [5] was “Non-toxic”. Further, the result in [7] was inactive.

On to `CC[C@H](C)[C@H](NC(=O)[C@@H]1CCCN1C(=O)[C@H](CC(C)C)NC(=O)[C@@H](N)CC(C)C)C(=O)N[C@H](C(=O)NCC(=O)N[C@@H](CC(N)=O)C(=O)N[C@@H](CC(C)C)C(=O)N[C@@H](CC(C)C)C(=O)N[C@@H](CCCCN)C(=O)N[C@@H](CO)C(=O)N[C@@H](CC(C)C)C(=O)N[C@@H](CC(C)C)C(N)=O)C(C)C` (H-LLPIVGNLLKSLL-NH2), for which the MIC in data set [1], in [2], in [3] and in data set [10] was over 64 µM in each case. Besides, the hemolysis at 32 µM in [14] stood at 5%. Further, the “fold change (FC)” value in [6] is listed as 4. Further, the result in [7] was inactive. In addition, the outcome in data set [8] and in data set [11] was Active. Also, the Activity entry in data set [15] is “Non-toxic”.

Consider `CC[C@H](C)[C@H](NC(=O)[C@H](CCCNC(=N)N)NC(=O)CNC(=O)[C@H](CC(C)C)NC(=O)[C@H](Cc1ccccc1)NC(=O)[C@H](CCCCN)NC(=O)[C@H](CO)NC(=O)[C@H](Cc1ccccc1)NC(=O)[C@H](Cc1c[nH]c2ccccc12)NC(=O)[C@H](CCC(N)=O)NC(=O)[C@@H](NC(=O)[C@@H](N)Cc1ccccc1)C(C)C)C(=O)N[C@@H](CC(C)C)C(N)=O` [TEMPORIN L] (H-FVQWFSKFLGRIL-NH2), for which the MIC in data set [1] is 64 µM (≈ 105 µg/mL); in data set [2], over 64 µM; in [3], 16 µM. Moreover, the outcome in [7] was inactive. Further, the Activity result in data set [16] is recorded as “Toxic”.

For `CC[C@H](C)[C@H](NC(=O)CNC(=O)[C@H](CO)NC(=O)[C@H](CC(C)C)NC(=O)[C@@H](NC(=O)[C@H](CCCCN)NC(=O)CNC(=O)[C@@H](NC(=O)[C@H](CC(C)C)NC(=O)[C@@H]1CCCN1C(=O)[C@H](CC(C)C)NC(=O)[C@@H](N)Cc1ccccc1)[C@@H](C)CC)C(C)C)C(=O)N[C@@H](CC(C)C)C(N)=O` (H-FLPLIGKVLSGIL-NH2), the MIC in [1], in data set [2] and in data set [3] was over 64 µM in each case. For the same compound, in data set [17], the hemolysis at 64 µM amounted to 12%. Moreover, in [7], the outcome was inactive. Also, in data set [15], the Activity entry is on record as “Non-toxic”.

Broadly, the MIC is the lowest concentration found to suppress growth.
